Assay results taken from ChEMBL document CHEMBL4680221, “Discovery of pyrazole derivatives as cellular active inhibitors of histone lysine specific demethylase 5B (KDM5B/JARID1B)” (Eur J Med Chem, 2020).
pIC50: −log10 of the molar value. The source made the active and inactive calls. The rule behind the calls is not given here.

Key:
[1] = biological target: T1, Lysine-specific demethylase 4C (Homo sapiens) (UniProt Q9H3R0); assay: Inhibition of KDM4C (unknown origin) at 0.25 uM relative to control
T1 sequence (whole entry): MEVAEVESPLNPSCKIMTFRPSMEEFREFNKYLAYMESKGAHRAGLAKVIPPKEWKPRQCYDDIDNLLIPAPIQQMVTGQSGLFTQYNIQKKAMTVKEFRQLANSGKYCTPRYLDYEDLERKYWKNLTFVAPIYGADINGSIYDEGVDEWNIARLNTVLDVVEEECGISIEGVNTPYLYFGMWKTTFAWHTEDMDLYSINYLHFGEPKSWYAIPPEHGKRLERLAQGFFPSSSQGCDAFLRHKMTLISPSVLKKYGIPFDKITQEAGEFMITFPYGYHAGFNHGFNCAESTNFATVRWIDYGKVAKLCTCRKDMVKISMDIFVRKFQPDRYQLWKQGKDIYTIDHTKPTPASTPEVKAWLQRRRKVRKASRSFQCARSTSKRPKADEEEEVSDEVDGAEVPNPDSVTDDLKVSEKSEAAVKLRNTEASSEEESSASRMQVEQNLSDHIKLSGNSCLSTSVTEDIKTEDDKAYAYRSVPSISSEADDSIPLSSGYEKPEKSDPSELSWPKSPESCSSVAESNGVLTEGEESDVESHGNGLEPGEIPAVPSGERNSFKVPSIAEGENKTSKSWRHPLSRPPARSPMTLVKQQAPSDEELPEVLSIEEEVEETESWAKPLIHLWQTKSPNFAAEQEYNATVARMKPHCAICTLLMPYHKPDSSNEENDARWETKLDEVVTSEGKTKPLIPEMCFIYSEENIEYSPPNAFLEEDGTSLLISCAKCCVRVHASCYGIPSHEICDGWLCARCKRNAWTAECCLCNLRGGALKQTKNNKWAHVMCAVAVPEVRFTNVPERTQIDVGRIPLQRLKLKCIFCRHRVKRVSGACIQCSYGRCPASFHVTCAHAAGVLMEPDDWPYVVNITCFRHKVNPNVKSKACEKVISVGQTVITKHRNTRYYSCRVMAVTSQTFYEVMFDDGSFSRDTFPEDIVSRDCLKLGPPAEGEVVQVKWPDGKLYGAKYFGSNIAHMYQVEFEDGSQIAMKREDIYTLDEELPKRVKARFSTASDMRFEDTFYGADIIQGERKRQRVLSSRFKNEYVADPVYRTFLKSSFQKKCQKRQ

MKN-45 = assay: Antimigratory activity in human MKN-45 cells measured after 24 hrs by transwell assay; format: functional, cell-based
[2] = biological target: T1, Lysine-specific demethylase 4C (Homo sapiens); assay: Inhibition of KDM4C (unknown origin) at 0.01 uM relative to control
[3] = biological target: Lysine-specific demethylase 5A (Homo sapiens, UniProt P29375); assay: Inhibition of KDM5A (unknown origin) at 0.25 uM relative to control
[4] = biological target: T2, Lysine-specific demethylase 5B (Homo sapiens, UniProt Q9UGL1); assay: Inhibition of recombinant human N-terminal FLAG-tagged KDM5B expressed in Sf9 insect cells using biotin-H3K4me as substrate by ALPHA
Summary of the method: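 ALPHA demethylase assay. Recombinant KDM5B (4 nM) was preincubated with compound, then biotin-H3K4me3 peptide (64 nM) was added. Buffer: 10 μM α-KG, 100 μM ascorbate, 50 μM (NH4)2Fe(SO4)2, 50 mM HEPES pH 7.5, 0.01% Tween 20, 0.1% BSA. Read-out used streptavidin donor and H3K4me1-2 antibody acceptor beads. Data were normalized to blank control and IC50 fitted.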

[5] = biological target: T2, Lysine-specific demethylase 5B; assay: Inhibition of KDM5B in human MKN-45 cells assessed as increase in H3K4me1 accumulation at 0.5 to 20 uM measured after 5 days by Western blot analysis; format: cell-based; conditions: dose 0.5-20 µM, time 5.0 day
Summary of the method: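 MKN45 cells were treated for 5 days and lysed in RIPA buffer. About 30 µg protein was run on 10% SDS-PAGE and transferred to 0.2 µm nitrocellulose, then blocked with 5% milk in PBS for 2 h. Blots were probed for histone methylation marks with histone 3 as loading control and detected by ECL.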

[6] = biological target: T3, Lysine-specific demethylase 4A (Homo sapiens) (UniProt O75164); assay: Inhibition of KDM4A (unknown origin) at 0.25 uM relative to control
T3 sequence (whole entry): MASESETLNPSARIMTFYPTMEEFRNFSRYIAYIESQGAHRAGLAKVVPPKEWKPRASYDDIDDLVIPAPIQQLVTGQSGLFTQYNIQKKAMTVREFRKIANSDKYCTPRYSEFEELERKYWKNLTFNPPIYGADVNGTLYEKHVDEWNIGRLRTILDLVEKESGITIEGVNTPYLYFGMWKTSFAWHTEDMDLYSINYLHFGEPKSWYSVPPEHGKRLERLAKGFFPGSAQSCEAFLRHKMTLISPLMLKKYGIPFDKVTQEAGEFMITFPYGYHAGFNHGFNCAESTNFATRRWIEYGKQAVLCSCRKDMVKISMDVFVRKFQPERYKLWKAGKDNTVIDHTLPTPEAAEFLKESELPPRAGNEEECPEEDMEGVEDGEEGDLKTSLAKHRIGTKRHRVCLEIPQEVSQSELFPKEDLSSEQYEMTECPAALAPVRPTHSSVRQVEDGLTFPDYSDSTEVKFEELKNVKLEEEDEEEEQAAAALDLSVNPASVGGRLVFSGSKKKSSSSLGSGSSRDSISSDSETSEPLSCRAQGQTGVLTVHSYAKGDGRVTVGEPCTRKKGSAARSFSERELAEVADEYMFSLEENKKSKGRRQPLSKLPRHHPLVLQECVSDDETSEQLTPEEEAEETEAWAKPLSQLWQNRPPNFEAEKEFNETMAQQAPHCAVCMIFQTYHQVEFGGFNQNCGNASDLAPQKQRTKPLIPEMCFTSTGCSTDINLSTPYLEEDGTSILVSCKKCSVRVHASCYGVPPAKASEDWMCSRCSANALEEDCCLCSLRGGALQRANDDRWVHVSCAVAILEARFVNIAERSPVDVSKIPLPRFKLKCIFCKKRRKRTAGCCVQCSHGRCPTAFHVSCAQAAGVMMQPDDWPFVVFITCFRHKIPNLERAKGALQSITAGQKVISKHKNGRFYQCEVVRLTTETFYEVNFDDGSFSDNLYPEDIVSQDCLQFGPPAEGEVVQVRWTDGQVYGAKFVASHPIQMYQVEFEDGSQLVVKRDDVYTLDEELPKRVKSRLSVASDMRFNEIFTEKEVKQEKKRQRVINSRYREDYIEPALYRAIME

[7] = biological target: T2, Lysine-specific demethylase 5B; assay: Inhibition of KDM5B in human MKN-45 cells assessed as increase in H3K4me2 accumulation measured after 5 days by Hoechst 33342 staining based immunofluorescence assay; format: cell-based; conditions: time 5.0 day
Summary of the method: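 MKN45 cells were seeded and left 24 h, then treated for 5 days. Cells were fixed in 4% paraformaldehyde, permeabilised with 0.1% Triton X-100 for 20 min and blocked with 5% BSA for 1 h. H3K4me2 or H3K4me3 primary antibody was applied at 4°C overnight, followed by Alexa Fluor 488 secondary and Hoechst 33342 (5 µg/mL) nuclear stain. Signal was quantified by high content imaging; three independent experiments.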

T2 sequence (Q9UGL1 whole entry): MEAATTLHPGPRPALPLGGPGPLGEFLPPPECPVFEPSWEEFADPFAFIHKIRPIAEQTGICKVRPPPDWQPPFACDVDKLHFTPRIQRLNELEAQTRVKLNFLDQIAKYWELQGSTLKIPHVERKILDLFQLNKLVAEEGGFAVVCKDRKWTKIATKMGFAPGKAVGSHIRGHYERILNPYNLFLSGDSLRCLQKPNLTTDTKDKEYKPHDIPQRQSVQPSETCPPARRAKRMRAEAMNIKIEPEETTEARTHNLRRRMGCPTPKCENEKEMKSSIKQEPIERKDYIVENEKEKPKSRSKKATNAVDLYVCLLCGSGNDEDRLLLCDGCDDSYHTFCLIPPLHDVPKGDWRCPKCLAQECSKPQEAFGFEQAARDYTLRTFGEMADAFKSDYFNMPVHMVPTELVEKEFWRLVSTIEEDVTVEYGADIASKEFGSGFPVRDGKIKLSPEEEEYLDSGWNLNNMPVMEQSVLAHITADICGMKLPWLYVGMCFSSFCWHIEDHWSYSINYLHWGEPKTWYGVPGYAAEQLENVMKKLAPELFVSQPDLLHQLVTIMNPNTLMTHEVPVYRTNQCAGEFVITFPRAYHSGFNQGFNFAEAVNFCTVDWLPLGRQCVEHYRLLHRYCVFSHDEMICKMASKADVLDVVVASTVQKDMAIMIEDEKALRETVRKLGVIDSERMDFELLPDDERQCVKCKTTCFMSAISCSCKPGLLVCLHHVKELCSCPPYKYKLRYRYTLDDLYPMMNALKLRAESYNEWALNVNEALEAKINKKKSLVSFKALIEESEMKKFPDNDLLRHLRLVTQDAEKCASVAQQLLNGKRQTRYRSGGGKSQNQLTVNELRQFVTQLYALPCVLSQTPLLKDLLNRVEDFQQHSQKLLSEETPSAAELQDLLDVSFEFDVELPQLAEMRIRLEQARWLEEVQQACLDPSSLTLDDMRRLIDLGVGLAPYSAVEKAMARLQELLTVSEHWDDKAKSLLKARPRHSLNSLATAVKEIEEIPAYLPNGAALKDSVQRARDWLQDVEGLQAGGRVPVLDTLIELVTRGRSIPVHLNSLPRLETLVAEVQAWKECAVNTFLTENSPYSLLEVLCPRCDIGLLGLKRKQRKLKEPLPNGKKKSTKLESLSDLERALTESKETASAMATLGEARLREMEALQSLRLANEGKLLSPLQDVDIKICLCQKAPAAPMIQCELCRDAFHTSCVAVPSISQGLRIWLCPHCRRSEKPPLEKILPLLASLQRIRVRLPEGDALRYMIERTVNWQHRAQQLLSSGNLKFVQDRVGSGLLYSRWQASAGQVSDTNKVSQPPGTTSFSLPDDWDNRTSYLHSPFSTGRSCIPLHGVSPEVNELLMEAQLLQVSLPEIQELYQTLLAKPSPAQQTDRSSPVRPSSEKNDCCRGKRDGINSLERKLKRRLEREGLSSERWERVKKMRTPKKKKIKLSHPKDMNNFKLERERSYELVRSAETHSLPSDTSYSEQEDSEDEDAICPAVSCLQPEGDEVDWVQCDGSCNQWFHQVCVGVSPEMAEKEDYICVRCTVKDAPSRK
Chain of Lysine-specific demethylase 5A (P29375 whole entry): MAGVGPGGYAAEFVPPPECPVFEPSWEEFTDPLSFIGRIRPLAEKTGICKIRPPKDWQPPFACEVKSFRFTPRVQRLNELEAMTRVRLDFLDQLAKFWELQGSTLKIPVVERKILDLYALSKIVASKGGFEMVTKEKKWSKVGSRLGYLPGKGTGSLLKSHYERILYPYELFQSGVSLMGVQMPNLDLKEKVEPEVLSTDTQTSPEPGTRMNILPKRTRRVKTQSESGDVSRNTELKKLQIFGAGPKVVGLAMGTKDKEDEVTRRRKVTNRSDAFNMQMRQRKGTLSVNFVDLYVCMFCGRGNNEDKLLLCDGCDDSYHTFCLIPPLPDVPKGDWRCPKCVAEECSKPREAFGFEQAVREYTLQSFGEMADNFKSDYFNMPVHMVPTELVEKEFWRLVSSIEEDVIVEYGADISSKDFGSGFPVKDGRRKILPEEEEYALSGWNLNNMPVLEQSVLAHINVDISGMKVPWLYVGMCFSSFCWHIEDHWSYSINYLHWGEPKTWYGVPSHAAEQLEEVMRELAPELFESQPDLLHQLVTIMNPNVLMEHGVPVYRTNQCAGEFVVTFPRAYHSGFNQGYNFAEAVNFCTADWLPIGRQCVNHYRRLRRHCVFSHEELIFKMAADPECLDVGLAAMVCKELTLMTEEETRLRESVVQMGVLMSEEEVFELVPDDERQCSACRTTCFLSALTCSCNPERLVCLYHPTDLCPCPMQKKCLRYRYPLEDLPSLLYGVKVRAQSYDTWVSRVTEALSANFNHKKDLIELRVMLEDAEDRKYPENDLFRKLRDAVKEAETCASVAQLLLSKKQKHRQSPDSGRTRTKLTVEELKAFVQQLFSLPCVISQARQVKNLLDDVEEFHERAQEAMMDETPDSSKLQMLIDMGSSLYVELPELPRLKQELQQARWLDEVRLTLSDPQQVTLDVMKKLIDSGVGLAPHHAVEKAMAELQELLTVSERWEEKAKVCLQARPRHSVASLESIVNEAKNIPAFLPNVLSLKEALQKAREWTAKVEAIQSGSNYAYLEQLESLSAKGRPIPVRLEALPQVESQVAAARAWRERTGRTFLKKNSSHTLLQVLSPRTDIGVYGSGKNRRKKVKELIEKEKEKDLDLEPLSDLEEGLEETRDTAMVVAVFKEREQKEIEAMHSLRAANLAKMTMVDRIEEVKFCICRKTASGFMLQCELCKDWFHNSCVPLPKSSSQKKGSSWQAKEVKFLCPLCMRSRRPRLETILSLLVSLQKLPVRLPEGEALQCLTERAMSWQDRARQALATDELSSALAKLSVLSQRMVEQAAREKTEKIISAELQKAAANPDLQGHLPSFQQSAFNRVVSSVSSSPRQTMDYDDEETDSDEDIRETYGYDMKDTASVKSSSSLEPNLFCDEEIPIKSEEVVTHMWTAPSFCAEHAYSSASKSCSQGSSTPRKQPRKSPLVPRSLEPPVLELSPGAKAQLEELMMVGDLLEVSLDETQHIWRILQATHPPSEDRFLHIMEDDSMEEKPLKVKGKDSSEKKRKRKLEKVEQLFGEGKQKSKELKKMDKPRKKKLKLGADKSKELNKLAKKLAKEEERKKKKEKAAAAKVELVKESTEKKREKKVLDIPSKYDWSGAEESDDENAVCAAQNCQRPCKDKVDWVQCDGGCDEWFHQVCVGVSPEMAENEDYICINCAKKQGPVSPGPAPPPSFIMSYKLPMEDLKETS

Compound: COc1ccc(-n2cc(C(=O)NCC(C)(C)N3CCOCC3)c(-c3ccccc3)n2)cc1
- inhibition [1]: 39.4%
- Activity (MKN-45): Dose-dependent effect
- inhibition [2]: 3.52%
- inhibition [3]: 62.4%
- pIC50 [4]: 7.61
- inhibition [5]: inactive
- inhibition [6]: 29.4%
- inhibition [7]: Dose-dependent effect
